Compound activity as filed in PubChem BioAssay.
PGC1a acetyl inh: inhibitors of PGC1a acetylation signal, primary screen, cell-based, U2OS, AlphaScreen, inhibitor mode; AlphaScreen anti-acetyl-lysine; with virally co-expressed GCN5 acetyltransferase; inhibition, % at 15.6 µM; hit rate 0.17% among 350,000;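 active means every replicate shows inhibition of at least 40%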;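 further: 0% = neutral control wells and 100% = positive control wells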
Statin myotox sup: suppressors of statin myotoxicity in C2C12 myotubes, primary screen, cell-based, single point, plate reader; AID 602340, 2012; hit rate 0.78% among 330,000; rescue of ATP level, % at 7.49 µM; C2C12 myotubes + simvastatin, ATP luminescence, 48 h; scaled: DMSO 0, geranylgeraniol control 100;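 active means mean ATP rescue above about 67%, or every replicate alone reaching that limit, limit read from the data, passing the limit was not always enough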;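 further: myotubes were challenged with 10 µM simvastatin during compound exposure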
ERAP1 HTS inh: human ERAP1 aminopeptidase inhibitors, primary screen, biochemical, single point, plate reader; recombinant ERAP1, Leu-AMC fluorescence, 60 min; inhibition, % at 10.7 µM; hit rate 0.15% among 340,000; AID 652197, 2013;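 active means mean replicate inhibition of at least 30%, or all replicates individually reaching that 30% level; inactive means mean below 30% and not every replicate reaching it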;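 further: 0% = neutral control wells and 100% = L-leucinethiol positive control wells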
Target sequence (Q9NZ08 whole entry, looked up): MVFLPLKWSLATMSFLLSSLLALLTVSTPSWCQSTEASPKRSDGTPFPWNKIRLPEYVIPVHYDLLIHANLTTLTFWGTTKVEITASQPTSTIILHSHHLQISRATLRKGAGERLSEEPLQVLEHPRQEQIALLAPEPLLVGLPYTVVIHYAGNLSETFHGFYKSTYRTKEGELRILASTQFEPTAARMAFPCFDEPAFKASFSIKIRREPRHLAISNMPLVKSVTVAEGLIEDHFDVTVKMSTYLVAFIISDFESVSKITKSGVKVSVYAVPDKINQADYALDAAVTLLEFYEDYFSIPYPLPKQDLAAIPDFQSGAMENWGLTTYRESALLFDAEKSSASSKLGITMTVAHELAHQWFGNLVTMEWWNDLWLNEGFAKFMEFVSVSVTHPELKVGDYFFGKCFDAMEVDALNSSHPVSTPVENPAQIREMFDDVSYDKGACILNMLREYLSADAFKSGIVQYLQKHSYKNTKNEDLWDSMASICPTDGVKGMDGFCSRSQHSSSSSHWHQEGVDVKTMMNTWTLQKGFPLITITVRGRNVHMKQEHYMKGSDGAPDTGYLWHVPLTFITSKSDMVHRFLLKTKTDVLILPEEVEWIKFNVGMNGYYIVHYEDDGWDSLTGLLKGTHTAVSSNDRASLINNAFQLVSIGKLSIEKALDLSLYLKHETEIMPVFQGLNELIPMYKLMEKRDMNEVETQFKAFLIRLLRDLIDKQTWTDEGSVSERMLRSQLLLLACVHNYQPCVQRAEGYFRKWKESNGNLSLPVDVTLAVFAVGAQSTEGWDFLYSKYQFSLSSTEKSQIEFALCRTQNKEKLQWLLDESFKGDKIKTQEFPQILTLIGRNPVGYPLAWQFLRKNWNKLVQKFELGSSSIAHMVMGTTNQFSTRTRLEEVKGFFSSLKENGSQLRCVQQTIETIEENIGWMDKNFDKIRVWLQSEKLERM
S100A4 MyoIIA: inhibitors of S100A4-myosin IIA peptide binding, primary screen, biochemical, fluorescence polarization, TAMRA-MyoIIA peptide; hit rate 0.14% among 360,000; Protein S100-A4 (Homo sapiens), P26447; AID 652163, 2013; inhibition, % at 10.7 µM;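 active means mean inhibition of at least 70% across replicates, with every replicate also reaching that level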
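Test system – S100A4 monomer (human) · Compound – single-point compound testing · Schedule – 5 min incubation before reading · Probe or stimulus – TAMRA-labelled myosin IIA heavy-chain peptide probe, 5 nM · Benchmarks – neutral control DMSO, positive control TFP · Medium – Calcium-containing HEPES buffer, pH 7.2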
Rtt109 HAT inh: inhibitors of C. albicans Rtt109/Vps75 HAT, primary screen, biochemical, ThioGlo CoA-SH fluorescence, plate reader. inhibition, % at 34.9 µM. Histone acetyltransferase RTT109 (Candida albicans (strain SC5314 / ATCC MYA-2876)), …. hit rate 0.16% among 330,000. purified Rtt109/Vps75, 4 h;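 active means inhibition of at least 50% in every replicate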
An asterisk follows results filed as active; ? = inconclusive; / = no result given. Hits are enriched below; roughly 0.98% of the tested compounds scored in any of these assays.

SMILES | PGC1a acetyl inh | Statin myotox sup | ERAP1 HTS inh | S100A4 MyoIIA | Rtt109 HAT inh
Cc1cc(-c2nc3ncccc3o2)ccc1N | 5 | 100* | / | / | -82
CCn1cnc2c1c(=O)n(CC(=O)NCc1ccccc1)c(=O)n2Cc1ccccc1 | -4 | 0 | -2 | 8 | -16
Cc1ccc(C(=O)NCC(=O)NC2CCCCCC2)cc1 | 10 | 10 | -1 | 3 | 61*
CC(C)c1cc(C(=O)Nc2ccc3c(c2)OCO3)no1 | 0 | 83* | -1 | 1 | 4
COc1ccc(C)cc1N(CC(=O)Nc1ccc2c(c1)OCCO2)S(C)(=O)=O | / | / | -1 | 6 | -2
C[C@@H]1CN([C@@H](C)CO)C(=O)c2cc(NC(=O)Cn3cnnn3)ccc2O[C@@H]1CN(C)C(=O)Nc1ccc2c(c1)OCO2 | -2 | -27 | 5 | -22 | /
CCCCCCCCCCCC1N=C(N)NC(CCCO)=C1C(=O)OC (stereo not drawn) | -7 | / | 44* | -1 | 7
CCS(=O)(=O)Nc1ccc2c(c1)C(=O)N(C)C[C@H](OC)[C@H](C)CN(C(=O)NC(C)C)[C@@H](C)CO2 | 3 | -2 | -1 | 2 | /
CCCCOc1nc2ccccc2nc1C(C#N)C(=O)NC1CCCCC1 (stereo not drawn) | -2 | 108* | / | / | -7
CC(=Nc1ccccc1)C1=C(O)CCCC1=O | / | / | 36* | -8 | -2
O=C(CCC(=O)N1CCN(S(=O)(=O)c2ccc(Cl)cc2)CC1)Nc1cccc(Br)c1 | 3 | 72* | 2 | -2 | -8
O=C(NCCS(=O)(=O)NCCc1ccccc1)c1ccccc1 | -8 | 6 | -5 | 0 | -1
O=C(O)c1ccccc1SCc1cn2cc(Cl)ccc2n1 | / | / | -1 | -4 | 2
O=c1c(OC2OC(CO)C(O)C(O)C2O)c(-c2ccc(O)c(O)c2)oc2cc(O)cc(O)c12 (stereo not drawn) | 7 | 2 | 56* | 1 | 3
CCc1ccc(NC(=O)CN(c2cccc(C)c2)S(C)(=O)=O)cc1 | 2 | 100* | 4 | -5 | -7
CCCSc1nnc(CSc2nc3ccccc3s2)n1-c1ccccc1 | -4 | -25 | / | / | 7
CCCC(=O)N(Cc1cc2cc(C)ccc2[nH]c1=O)c1ccccc1OC | -2 | 76* | / | / | -1
COc1ccc2[nH]cc(C(=O)CCl)c2c1 | 9 | -31 | 4 | -15 | -1
O=CN1CCC(=O)N(Cc2ccccc2)c2ccccc21 | -7 | 109* | / | / | 3
CC1CSc2nc3sc4c(c3c(=O)n21)CCCC4 (stereo not drawn) | -7 | 141* | / | / | -1
COc1ccccc1C(=O)Nc1ccc2c(c1)OCO2 | 11 | 114* | / | / | -4
COc1ccc(S(=O)(=O)Nc2ccc3c(c2)C(=O)N([C@@H](C)CO)C[C@@H](C)[C@H](CN(C)C(=O)c2ccccc2)OCCCC[C@@H](C)O3)cc1 | / | 113* | 2 | -8 | /
COc1cnc(SCc2c(Cl)cccc2Cl)nc1Cl | 11 | 88* | -5 | -2 | 8
COc1ccc(C2CC(=O)c3cnc(N)nc3C2)c(OC)c1 (stereo not drawn) | -1 | 106* | / | / | -3
C[C@@H]1CN([C@H](C)CO)C(=O)Cc2cc(NC(=O)Nc3ccc(C(F)(F)F)cc3)ccc2O[C@H]1CN(C)S(C)(=O)=O | 0 | 19 | 2 | 3 | /
SMILES | PGC1a acetyl inh | Statin myotox sup | ERAP1 HTS inh | S100A4 MyoIIA | Rtt109 HAT inh
Cc1ccc(-c2nnc(CSc3nnc(COc4cccc5ccccc45)n3-c3ccccc3)o2)cc1 | -6 | 136* | / | / | 3
CCOc1ccc(N2C(=O)CC(Cc3ccc(Br)cc3)C2=O)cc1 (stereo not drawn) | 71* | -1 | -2 | -11 | 2
Clc1nc(Nc2ccccc2)nc(Nc2ccccc2)n1 | 15 | 7 | / | / | 50*
COc1cccc(-c2ccc3c(c2)[C@@H]2[C@@H](CCN2S(=O)(=O)c2ccccc2F)[C@H](CO)N3C)c1 | 9 | -20 | / | / | /
CCCC#Cc1cnc2c(c1)C(=O)N([C@@H](C)CO)C[C@H](C)[C@@H](CN(C)C(=O)C1CCC1)O2 | 0 | 16 | 0 | -17 | /
O=C(NC1CCCC1)C(c1ccc(F)cc1)N(C(=O)Cc1cccs1)c1ccc2c(c1)OCCO2 (stereo not drawn) | 3 | 26 | / | / | /
COc1ccc(S(=O)(=O)N2CCOCC2)cc1C(C)C | -1 | 10 | / | / | -7
O=C1CCc2ccccc2N1Cc1ccccc1 | -2 | 11 | 1 | -5 | -1
O=C1C=CC(=O)N1c1ccccc1N1C(=O)C=CC1=O | -39 | -139 | 58* | -3 | -3
O=C(Nc1ccc(N2CCOCC2)c(Cl)c1)c1cccnc1 | -1 | 92* | / | / | -5
CC(C)NC(=O)N(C)C[C@H]1Oc2c(NC(=O)Nc3cccc4ccccc34)cccc2C(=O)N([C@H](C)CO)C[C@H]1C | -37 | 17 | 0 | -7 | /
CCCn1c(SCC(=O)Nc2nc(C)c(C(=O)OC)s2)nnc1C(C)C | 2 | 2 | / | / | -4
Cc1ccc(S(=O)(=O)N[C@@H]2C=C[C@@H](CC(=O)NCCN3CCCCC3)O[C@H]2CO)cc1 | -10 | -17 | 1 | -3 | /
C[C@@H]1CN([C@@H](C)CO)C(=O)Cc2cc(NC(=O)Nc3cccc4ccccc34)ccc2O[C@@H]1CN(C)Cc1ccccc1 | / | 0 | 3 | 3 | /
COc1ccc2c3c(n(C)c2c1)[C@H](CO)N(C(=O)c1ccccc1)CC31CCN(C(C)=O)CC1 | / | / | -4 | 4 | /
C[C@H](CO)N1C[C@H](C)[C@@H](CN(C)S(=O)(=O)c2ccc(Cl)cc2)OCc2cnnn2CCCC1=O | 5 | 4 | 0 | -3 | /
C[C@@H]1CN([C@@H](C)CO)C(=O)c2cc(C#Cc3ccccc3F)cnc2O[C@H]1CN(C)C(=O)Cc1ccccc1 | 6 | ? | 3 | -1 | /
C[n+]1cccc(C(=O)NCC2CCCO2)c1 (stereo not drawn) | -1 | / | 99* | -1 | -1
O=C(NC1CCCCC1)C(c1ccc2ncccc2c1)N(Cc1ccc2c(c1)OCO2)C(=O)c1ccc2c(c1)OCCO2 (stereo not drawn) | 96* | 6 | 5 | 5 | /
COc1ccc(CN(C)C[C@@H]2Oc3ccc(NC(=O)C4CCCCC4)cc3C(=O)N([C@@H](C)CO)C[C@@H]2C)cc1 | 3 | -9 | / | 28 | /
CCCN(C)C[C@H]1Oc2ncc(C#CCN(C)C)cc2C(=O)N([C@H](C)CO)C[C@@H]1C | -9 | -8 | -2 | -2 | /
O=C1C[C@@H]2c3c(cccc3CN1Cc1ccccc1F)C[C@@H](O)[C@H]2O | 0 | 126* | -1 | -1 | 4
CC(C)C#Cc1ccc2c(c1)O[C@@H](CN(C)C(=O)c1ccccn1)[C@@H](C)CN([C@@H](C)CO)S2(=O)=O | -4 | 19 | 0 | 1 | /
COc1ccc(N(C(=O)c2ccn[nH]2)C(C(=O)NC(C)(C)C)c2ccc(F)cc2)cc1 (stereo not drawn) | -3 | 88* | / | / | 2
